These results are taken from ChEMBL document CHEMBL1158372, “Design, synthesis, and biological evaluation of novel triazole derivatives as inhibitors of cytochrome P450 14alpha-demethylase” (2009).

What all share (assay type): functional
In assay [1] the test system is Candida tropicalis. Description: Antifungal activity against Candida tropicalis by micro-broth dilution method. In a few lines:
(§1)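 Broth microdilution in 96-well plates following the NCCLS method. DMSO solutions of test agents were serially diluted in growth medium, inoculated, and incubated at 35 °C. MIC80 is the first well showing roughly 80% growth reduction versus the drug-free control. C. albicans ATCC76615 and Cry. neoformans ATCC32609 served as quality-control strains. Each test was done three times; the mean of replicates is reported.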
Background: Dilution methods test growth across graded concentrations, often in twofold steps.

In assay [2] the test system is Nannizzia gypsea. The assay can be described thus: Antifungal activity against Microsporum gypseum by micro-broth dilution method. In a few lines: as §1
Assay [3] deals with Candida parapsilosis. The assay can be described thus: Antifungal activity against Candida parapsilosis by micro-broth dilution method. The settings on record: Lodderomyces parapsilosis. In a few lines:
as §1

For assay [4], the system named is Aspergillus fumigatus. The assay can be described thus: Antifungal activity against Aspergillus fumigatus by micro-broth dilution method. Put shortly: as §1
In assay [5] the test system is Candida albicans. The assay can be described thus: Antifungal activity against Candida albicans ATCC 76615 after 24 hrs by micro-broth dilution method. The settings on record: ATCC 76615, 24 h. In a few lines:
(§2)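 NCCLS (M27-A2) broth microdilution in 96-well format. Compounds in DMSO, serially diluted in growth medium, inoculated, incubated at 35 °C, and read at 24 h (C. albicans ATCC76615) or 72 h (Cry. neoformans ATCC32609). MIC80 is the first well with about 80% less growth than the drug-free well. Three independent runs per agent; the mean of replicates is reported.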

Assay [6] has as its system Trichophyton rubrum. Description: Antifungal activity against Trichophyton rubrum by micro-broth dilution method. Put shortly:
as §1

The test system of assay [7] is Cryptococcus neoformans. Description: Antifungal activity against Cryptococcus neoformans ATCC 32609 after 72 hrs by micro-broth dilution method. To be noted: ATCC 32609, 72 h. Put shortly:
as §2

The subject of assay [8] is Pichia kudriavzevii. The assay can be described thus: Antifungal activity against Candida krusei by micro-broth dilution method. Put shortly:
as §1

≈ marks a conversion by molar mass, not a printed value. Some results are limits rather than exact numbers.

One may read the MIC80 as an inhibitory concentration at the 80% level, which refers to growth in some studies and to a panel of isolates in others. Low readings indicate higher susceptibility, high ones lower susceptibility. Take `C=CCN(Cc1ccc(C(=O)OCC)cc1)CC(O)(Cn1cncn1)c1ccc(F)cc1F` (centres undefined): the MIC80 in assay [1] was 0.25 µg/mL (≈ 0.548 µM); in assay [2], 0.25 µg/mL (≈ 0.548 µM); in assay [3] it was 1 µg/mL (≈ 2.19 µM); in assay [4], above 64 µg/mL; in assay [5], 0.0039 µg/mL (≈ 0.00854 µM); in assay [6], 0.25 µg/mL (≈ 0.548 µM). For the same compound, the MIC80 in assay [7] amounted to 1 µg/mL (≈ 2.19 µM); in assay [8] it was 0.0625 µg/mL (≈ 0.137 µM).
Regarding `C=CCN(Cc1ccccc1F)CC(O)(Cn1cncn1)c1ccc(F)cc1F` (centres undefined), the MIC80 in assay [1] was 0.0625 µg/mL (≈ 0.155 µM); in assay [2] it was 0.0039 µg/mL (≈ 0.00969 µM); in assay [3] it was 0.0156 µg/mL (≈ 0.0388 µM); in assay [4], above 64 µg/mL; in assay [5] it was 0.0039 µg/mL (≈ 0.00969 µM); in assay [6] it was 0.25 µg/mL (≈ 0.621 µM). The values for the MIC80 in assay [7] and in assay [8] were 0.0625 µg/mL (≈ 0.155 µM) and 0.0156 µg/mL (≈ 0.0388 µM), respectively.
As for `C[C@@H]1[C@H](O)[C@@H](C)/C=C/C=C/C=C/C=C/C=C/C=C/C=C/[C@H](O[C@@H]2O[C@H](C)[C@@H](O)[C@H](N)[C@@H]2O)C[C@@H]2O[C@](O)(C[C@@H](O)C[C@@H](O)[C@H](O)CC[C@@H](O)C[C@@H](O)CC(=O)O[C@H]1C)C[C@H](O)[C@H]2C(=O)O` [AMPHOTERICIN B], the MIC80 stood at 2 µg/mL (≈ 2.16 µM) in assay [1]; 2 µg/mL (≈ 2.16 µM) in assay [2]; 2 µg/mL (≈ 2.16 µM) in assay [3]; 64 µg/mL (≈ 69.3 µM) in assay [4]; 2 µg/mL (≈ 2.16 µM) in assay [5]; 2 µg/mL (≈ 2.16 µM) in assay [6]. For the same compound, the MIC80 in assay [7] and in assay [8] was 2 µg/mL (≈ 2.16 µM) each time.
Turning to `OC(Cn1cncn1)(Cn1cncn1)c1ccc(F)cc1F` [FLUCONAZOLE], the MIC80 in assay [1] was 1 µg/mL (≈ 3.27 µM); in assay [2], 0.25 µg/mL (≈ 0.816 µM); in assay [3], 1 µg/mL (≈ 3.27 µM); in assay [4], above 64 µg/mL; in assay [5] it was 0.5 µg/mL (≈ 1.63 µM); in assay [6] it was 4 µg/mL (≈ 13.1 µM). The MIC80 was 1 µg/mL (≈ 3.27 µM) in assay [7] and 4 µg/mL (≈ 13.1 µM) in assay [8].
Take `CCC(C)n1ncn(-c2ccc(N3CCN(c4ccc(OCC5COC(Cn6cncn6)(c6ccc(Cl)cc6Cl)O5)cc4)CC3)cc2)c1=O` (centres undefined) [ITRACONAZOLE]: the MIC80 in assay [1] stood at 0.125 µg/mL (≈ 0.177 µM); in assay [2], 0.0625 µg/mL (≈ 0.0886 µM); in assay [3], 0.125 µg/mL (≈ 0.177 µM); in assay [4], 0.5 µg/mL (≈ 0.709 µM); in assay [5] it was 0.0625 µg/mL (≈ 0.0886 µM); in assay [6], 0.125 µg/mL (≈ 0.177 µM). The MIC80 in assay [7] amounted to 0.125 µg/mL (≈ 0.177 µM); in assay [8], 0.5 µg/mL (≈ 0.709 µM).
In the case of `CC(=O)N1CCN(c2ccc(OCC3COC(Cn4ccnc4)(c4ccc(Cl)cc4Cl)O3)cc2)CC1` (centres undefined) [KETOCONAZOLE], the MIC80 in assay [1] is 0.0625 µg/mL (≈ 0.118 µM); in assay [2], 0.0156 µg/mL (≈ 0.0294 µM); in assay [3] it was 0.0625 µg/mL (≈ 0.118 µM); in assay [4] it was 1 µg/mL (≈ 1.88 µM); in assay [5], 0.0156 µg/mL (≈ 0.0294 µM); in assay [6] it was 0.0625 µg/mL (≈ 0.118 µM). For the same compound, the MIC80 was determined as 0.0625 µg/mL (≈ 0.118 µM) in assay [7] and 0.25 µg/mL (≈ 0.47 µM) in assay [8].
For the compound `CN(C/C=C/C#CC(C)(C)C)Cc1cccc2ccccc12` [TERBINAFINE], the MIC80 in assay [1] came out at 0.0625 µg/mL (≈ 0.214 µM); in assay [2] it was 4 µg/mL (≈ 13.7 µM); in assay [3] it was 0.25 µg/mL (≈ 0.858 µM); in assay [4], 0.0625 µg/mL (≈ 0.214 µM); in assay [5], 4 µg/mL (≈ 13.7 µM); in assay [6] it was 0.0625 µg/mL (≈ 0.214 µM). For the same compound, the figures for the MIC80 in assay [7] and in assay [8] were 1 µg/mL (≈ 3.43 µM) and 16 µg/mL (≈ 54.9 µM), respectively.
`C[C@@H](c1ncncc1F)[C@](O)(Cn1cncn1)c1ccc(F)cc1F` [VORICONAZOLE]: the MIC80 in assay [1] worked out at 0.0039 µg/mL (≈ 0.0112 µM); in assay [2], 0.0039 µg/mL (≈ 0.0112 µM); in assay [3], 0.0039 µg/mL (≈ 0.0112 µM); in assay [4], 0.25 µg/mL (≈ 0.716 µM); in assay [5] it was 0.0156 µg/mL (≈ 0.0447 µM); in assay [6], 0.0625 µg/mL (≈ 0.179 µM). Besides, the MIC80 in assay [7] was 0.0156 µg/mL (≈ 0.0447 µM); in assay [8], 0.0625 µg/mL (≈ 0.179 µM).
